pKi: −log10 of the molar value.
Assays:
[1] = biological target: T1, Gamma-aminobutyric acid receptor subunit alpha-5 (Homo sapiens) (UniProt P31644); test: Binding selectivity for human gamma-aminobutyric-acid A receptor alpha-5 over GABA A alpha1,alpha2 and alpha-3 receptors
T1 sequence (whole entry): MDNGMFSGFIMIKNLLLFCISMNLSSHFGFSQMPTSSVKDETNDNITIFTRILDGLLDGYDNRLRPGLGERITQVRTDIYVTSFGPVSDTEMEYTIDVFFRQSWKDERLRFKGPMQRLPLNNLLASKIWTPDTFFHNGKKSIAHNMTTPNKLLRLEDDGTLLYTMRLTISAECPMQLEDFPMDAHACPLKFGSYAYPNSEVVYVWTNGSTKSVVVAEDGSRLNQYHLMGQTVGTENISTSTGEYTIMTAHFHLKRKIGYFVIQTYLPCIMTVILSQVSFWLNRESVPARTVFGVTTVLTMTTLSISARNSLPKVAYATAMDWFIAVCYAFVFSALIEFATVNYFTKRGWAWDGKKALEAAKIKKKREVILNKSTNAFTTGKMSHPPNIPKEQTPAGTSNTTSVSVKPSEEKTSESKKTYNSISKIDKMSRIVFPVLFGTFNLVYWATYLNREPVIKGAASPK

[2] = biological target: T2, GABA-A receptor; alpha-1/beta-3/gamma-2 (Homo sapiens, UniProt P14867+P18507+P28472); test: Binding affinity to human gamma-aminobutyric-acid A receptor alpha-1-beta-3-gamma-2, determined using [3H]-Ro- 15-1788 radioligand; assay type: protein-complex assay
T2 sequence (P14867 whole entry): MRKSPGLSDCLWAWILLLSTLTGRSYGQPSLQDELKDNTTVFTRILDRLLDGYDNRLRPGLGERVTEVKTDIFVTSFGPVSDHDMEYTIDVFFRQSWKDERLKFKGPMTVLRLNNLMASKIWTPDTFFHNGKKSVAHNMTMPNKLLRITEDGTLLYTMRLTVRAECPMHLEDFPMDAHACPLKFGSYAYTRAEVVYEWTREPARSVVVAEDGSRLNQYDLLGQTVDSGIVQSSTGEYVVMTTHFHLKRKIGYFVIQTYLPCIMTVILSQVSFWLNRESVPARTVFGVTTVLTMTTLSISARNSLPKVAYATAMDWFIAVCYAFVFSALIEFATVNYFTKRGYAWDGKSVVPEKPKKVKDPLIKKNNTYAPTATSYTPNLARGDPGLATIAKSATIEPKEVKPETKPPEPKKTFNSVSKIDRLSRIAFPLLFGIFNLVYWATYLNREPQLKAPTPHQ
T2 sequence (P18507 whole entry): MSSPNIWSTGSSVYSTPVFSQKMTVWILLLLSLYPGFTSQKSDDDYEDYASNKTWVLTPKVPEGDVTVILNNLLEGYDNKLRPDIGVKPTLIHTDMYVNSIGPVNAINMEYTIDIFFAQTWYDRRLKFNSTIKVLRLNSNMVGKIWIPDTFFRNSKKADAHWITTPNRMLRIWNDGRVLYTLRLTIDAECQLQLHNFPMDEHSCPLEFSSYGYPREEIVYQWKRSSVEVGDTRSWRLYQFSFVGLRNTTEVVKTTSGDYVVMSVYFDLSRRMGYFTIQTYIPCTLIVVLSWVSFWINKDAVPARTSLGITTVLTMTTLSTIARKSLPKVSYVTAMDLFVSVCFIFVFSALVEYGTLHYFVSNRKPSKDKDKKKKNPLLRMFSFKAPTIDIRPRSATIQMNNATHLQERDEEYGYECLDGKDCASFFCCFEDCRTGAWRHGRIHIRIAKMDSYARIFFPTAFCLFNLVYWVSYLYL
T2 sequence (P28472 whole entry): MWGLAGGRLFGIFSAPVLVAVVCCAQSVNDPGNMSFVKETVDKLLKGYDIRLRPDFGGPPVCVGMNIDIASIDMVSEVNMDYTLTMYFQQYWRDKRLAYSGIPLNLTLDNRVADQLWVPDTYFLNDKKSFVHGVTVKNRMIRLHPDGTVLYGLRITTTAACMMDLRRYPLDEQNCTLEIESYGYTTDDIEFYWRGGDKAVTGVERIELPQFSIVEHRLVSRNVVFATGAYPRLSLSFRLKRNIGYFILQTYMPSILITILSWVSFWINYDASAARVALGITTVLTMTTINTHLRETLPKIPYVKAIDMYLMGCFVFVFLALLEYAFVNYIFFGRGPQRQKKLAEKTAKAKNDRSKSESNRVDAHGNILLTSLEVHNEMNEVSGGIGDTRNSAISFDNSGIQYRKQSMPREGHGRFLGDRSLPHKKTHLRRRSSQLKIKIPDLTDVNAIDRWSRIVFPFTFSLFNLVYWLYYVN
How it was run: (§1)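 Displacement of [3H]Ro 15-1788 binding from harvested L(tk-) cells stably expressing human recombinant GABA-A receptors with β3 and γ2 subunits plus α1, α2, α3 or α5. […] Ki given as geometric mean ± SEM of three independent determinations.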

[3] = biological target: T3, GABA-A receptor; alpha-5/beta-3/gamma-2 (Homo sapiens, UniProt P18507+P28472+P31644); test: Binding affinity to human GABA A alpha-5-beta-3-gamma-2 receptor, using a [3H]-Ro- 15-1788 radioligand; assay type: protein-complex assay; how it was run: as §1
T3 sequence (P18507 whole entry): T2 sequence (P18507 whole entry)
T3 sequence (P28472 whole entry): T2 sequence (P28472 whole entry)
T3 sequence (P31644 whole entry): T1 sequence (whole entry)

[4] = biological target: T4, GABA-A receptor; alpha-3/beta-3/gamma-2 (Homo sapiens, UniProt P18507+P28472+P34903); test: Binding affinity to human gamma-amino butyric-acid A receptor alpha-3-beta-3-gamma-2, using a [3H]-Ro- 15-1788 radioligand; assay type: protein-complex assay; how it was run: as §1
T4 sequence (P18507 whole entry): T2 sequence (P18507 whole entry)
T4 sequence (P28472 whole entry): T2 sequence (P28472 whole entry)
T4 sequence (P34903 whole entry): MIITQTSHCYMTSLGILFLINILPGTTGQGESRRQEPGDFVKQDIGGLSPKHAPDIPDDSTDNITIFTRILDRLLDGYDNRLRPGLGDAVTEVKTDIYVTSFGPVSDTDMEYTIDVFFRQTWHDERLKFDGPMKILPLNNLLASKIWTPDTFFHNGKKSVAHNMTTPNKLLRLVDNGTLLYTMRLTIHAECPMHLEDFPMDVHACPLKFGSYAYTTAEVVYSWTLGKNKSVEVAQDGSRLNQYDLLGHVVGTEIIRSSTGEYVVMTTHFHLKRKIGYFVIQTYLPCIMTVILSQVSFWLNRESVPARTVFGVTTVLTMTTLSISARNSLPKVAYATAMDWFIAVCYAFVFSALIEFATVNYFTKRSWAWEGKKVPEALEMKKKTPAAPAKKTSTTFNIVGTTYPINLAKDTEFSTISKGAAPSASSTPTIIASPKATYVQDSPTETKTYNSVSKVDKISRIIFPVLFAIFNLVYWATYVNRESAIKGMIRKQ

[5] = biological target: T5, GABA-A receptor; alpha-2/beta-3/gamma-2 (Homo sapiens, UniProt P18507+P28472+P47869); test: Binding affinity to human gamma-amino butyric-acid A receptor alpha-2-beta-3-gamma-2, using a [3H]-Ro- 15-1788 radioligand; assay type: protein-complex assay; how it was run: as §1
T5 sequence (P18507 whole entry): T2 sequence (P18507 whole entry)
T5 sequence (P28472 whole entry): T2 sequence (P28472 whole entry)
T5 sequence (P47869 whole entry): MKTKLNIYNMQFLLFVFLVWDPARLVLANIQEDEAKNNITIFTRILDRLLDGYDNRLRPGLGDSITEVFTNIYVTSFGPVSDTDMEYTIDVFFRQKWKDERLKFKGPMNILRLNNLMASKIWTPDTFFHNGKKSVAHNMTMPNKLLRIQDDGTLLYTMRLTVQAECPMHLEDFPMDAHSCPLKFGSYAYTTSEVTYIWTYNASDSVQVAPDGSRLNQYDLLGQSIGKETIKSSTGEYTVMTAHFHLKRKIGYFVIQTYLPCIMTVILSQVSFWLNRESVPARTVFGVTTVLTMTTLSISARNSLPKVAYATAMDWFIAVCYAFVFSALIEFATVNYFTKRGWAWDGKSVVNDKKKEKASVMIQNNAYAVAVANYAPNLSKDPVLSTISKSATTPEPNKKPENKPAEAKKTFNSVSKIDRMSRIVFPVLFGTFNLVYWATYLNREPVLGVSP

[6] = biological target: GABA-A receptor; alpha-5/beta-3/gamma-2 (Homo sapiens) (UniProt P18507+P28472+P31644); test: Efficacy for GABA-A receptor alpha-5-beta-3-gamma-2 subunits expressed in Xenopus laevis oocytes by two-electrode voltage clamp recording; assay type: cell-based; conditions: Oocyte
How it was run: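 Two-electrode voltage clamp on Xenopus laevis oocytes injected with human α5β3γ2 cDNA, recorded 2-4 days after injection. Expression checked with 3 mM GABA; oocytes with currents <0.3 μA rejected. A GABA EC20 was determined per oocyte. Compound applied at a single concentration near 100× Ki. Efficacy (%) = (current with compound/control EC20 current × 100) − 100.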

| SMILES | Selectivity [1] | pKi [2] | pKi [3] | pKi [4] | pKi [5] | Efficacy [6] |
| --- | --- | --- | --- | --- | --- | --- |
| CC1(C)CC(=O)c2c(SCCO)sc(-c3cc[nH]n3)c2C1 | 11 |  |  |  |  |  |
| CC1(C)CC(=O)c2c(SCCCO)sc(-c3cc[nH]n3)c2C1 | 13 | 7.22 | 8.33 | 7.30 | 7.34 |  |
| CC1(C)CC(=O)c2csc(-c3cc[nH]n3)c2C1 |  | < 6.52 | < 6.52 | < 6.52 | < 6.52 |  |
| CNc1sc(-c2cc[nH]n2)c2c1C(=O)CC(C)(C)C2 | > 2 | < 6.52 | 6.88 | < 6.52 | < 6.52 |  |
| CC1(C)CC(=O)c2c(Sc3nccs3)sc(-c3nccs3)c2C1 | 28 | 7.62 | 8.85 | 7.55 | 7.41 | -5 |
| CCc1sc(-c2cc[nH]n2)c2c1C(=O)CC(C)(C)C2 | 22 | 6.68 | 7.96 | 6.62 | 6.79 |  |
| CC1(C)CC(=O)c2c(SCCCO)sc(-c3nccs3)c2C1 | 17 | 7.10 | 8.33 | 7.32 | 7.32 | 25 |
| CC(C)Nc1sc(-c2cc[nH]n2)c2c1C(=O)CC(C)(C)C2 | 22 | 7.14 | 8.41 | 7.06 | 7.36 | -2 |
| CC(C)Oc1sc(-c2cc[nH]n2)c2c1C(=O)CC(C)(C)C2 | 18 | 6.92 | 7.82 | 7.16 | 6.74 |  |
| CC1(C)CC(=O)c2c(SC(C)(C)C)sc(-c3cc[nH]n3)c2C1 | > 2 | < 6.52 | 6.77 | < 6.52 | < 6.52 |  |
| CC1(C)CC(=O)c2c(Sc3nccs3)sc(-c3cc[nH]n3)c2C1 | 34 | 8.37 | 8.85 | 7.32 | 7.72 | -7 |
| COc1sc(-c2cc[nH]n2)c2c1C(=O)CC(C)(C)C2 | > 5 | < 6.52 | 7.17 | < 6.52 | < 6.52 |  |
| CC1(C)CC(=O)c2c(NCCO)sc(-c3cc[nH]n3)c2C1 | > 4 | < 6.52 | 7.11 | < 6.52 | < 6.52 |  |
| CCCCSc1sc(-c2cc[nH]n2)c2c1C(=O)CC(C)(C)C2 | 10 | 7.24 | 7.74 | 6.74 | 6.74 |  |

Other lines, results leading:

| Selectivity [1] | pKi [2] | pKi [3] | pKi [4] | pKi [5] | Efficacy [6] | SMILES |
| --- | --- | --- | --- | --- | --- | --- |
| 19 |  |  |  |  | -20 | CSc1sc(-c2ccncc2)c2c1C(=O)CC(C)(C)C2 |
| 26 |  |  |  |  | -31 | CSc1sc(-c2ccccn2)c2c1C(=O)CC(C)(C)C2 |
| 10 |  |  |  |  |  | CCSc1sc(-c2cc[nH]n2)c2c1C(=O)CC(C)(C)C2 |
| 14 | 6.57 | 7.72 | 6.99 | 7.31 |  | CSc1sc(-c2ncn(C)n2)c2c1C(=O)CC(C)(C)C2 |
| 9 | 7.66 | 8.34 | 7.39 | 7.55 |  | CCCSc1sc(-c2cc[nH]n2)c2c1C(=O)CC(C)(C)C2 |
| 8 | 8.00 | 8.62 | 7.74 | 8.12 |  | CC1(C)CC(=O)c2c(Sc3cccs3)sc(-c3cc[nH]n3)c2C1 |
| 6 |  |  |  |  |  | CC(C)Sc1sc(-c2cc[nH]n2)c2c1C(=O)CC(C)(C)C2 |
| 28 |  |  |  |  | -24 | CSc1sc(-c2nccs2)c2c1C(=O)CC(C)(C)C2 |
| > 8 | < 6.52 | 7.43 | 6.73 | < 6.52 |  | CSc1sc(-c2nc(C)no2)c2c1C(=O)CC(C)(C)C2 |
| 20 |  |  |  |  | -39 | CC1(C)CC(=O)c2c(SCCO)sc(-c3ccccn3)c2C1 |
| 28 |  |  |  |  | -40 | CSc1sc(-c2cccnc2)c2c1C(=O)CC(C)(C)C2 |
| 12 | 6.76 | 7.82 | 6.80 | 6.79 |  | CSc1sc(-c2cncs2)c2c1C(=O)CC(C)(C)C2 |
| > 4 | < 6.52 | 7.07 | < 6.52 | < 6.52 |  | CSc1sc(-c2ccc[nH]2)c2c1C(=O)CC(C)(C)C2 |
|  | < 6.52 | < 6.52 | < 6.52 | < 6.52 |  | CSc1sc(-c2ccccc2)c2c1C(=O)CC(C)(C)C2 |
| 13 |  |  |  |  | -3 | CSc1sc(-c2cc[nH]n2)c2c1C(=O)CC(C)(C)C2 |
